Reference: ChEMBL document CHEMBL3397043, “Synthesis, anticandidal activity of N(3)-(4-methoxyfumaroyl)-(S)-2,3-diaminopropanoic amide derivatives--novel inhibitors of glucosamine-6-phosphate synthase” (Eur J Med Chem, 2015)
pIC50: −log10 of the molar value.

Assays:
[1] = tested on: Candida albicans; assay: Antimicrobial activity against Candida albicans ATCC 10231 assessed as growth inhibition serial 2-fold dilution microtitre plate method; format: functional
Summary of the method: (§1)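 MIC by serial 2-fold broth dilution in microtitre plates. Medium was YNB with ammonium sulfate as nitrogen source, pH 5.0. Growth was compared with control cultures and read on a microplate reader.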

[2] = tested on: Nakaseomyces glabratus; assay: Antimicrobial activity against Candida glabrata DSM 11226 assessed as growth inhibition serial 2-fold dilution microtitre plate method; format: functional; summary of the method: as §1
[3] = tested on: Candida parapsilosis; assay: Antimicrobial activity against Candida parapsilosis DSM 5784 assessed as growth inhibition serial 2-fold dilution microtitre plate method; format: functional; conditions: Lodderomyces parapsilosis; summary of the method: as §1
[4] = tested on: Staphylococcus aureus; assay: Antimicrobial activity against Staphylococcus aureus ATCC 29213 assessed as growth inhibition serial 2-fold dilution microtitre plate method; format: functional
Summary of the method: (§2)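 Bacterial MIC in Mueller Hinton Broth 2 (acid casein hydrolysate, beef extract, starch), pH 7.3. Growth was compared with control cultures and read on a microplate reader.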

[5] = tested on: Staphylococcus epidermidis; assay: Antimicrobial activity against Staphylococcus epidermidis PCM 2118 assessed as growth inhibition serial 2-fold dilution microtitre plate method; format: functional; summary of the method: as §2
[6] = tested on: Escherichia coli; assay: Antimicrobial activity against Escherichia coli PCM 2560 assessed as growth inhibition serial 2-fold dilution microtitre plate method; format: functional; summary of the method: as §2
[7] = tested on: Bacillus subtilis; assay: Antimicrobial activity against Bacillus subtilis ATCC 9372 assessed as growth inhibition serial 2-fold dilution microtitre plate method; format: functional; summary of the method: as §2
[8] = tested on: Pseudomonas aeruginosa; assay: Antimicrobial activity against Pseudomonas aeruginosa ATCC 2756 assessed as growth inhibition serial 2-fold dilution microtitre plate method; format: functional; summary of the method: as §2
[9] = Inhibition of Candida albicans glucosamine-6-phosphate synthase assessed as glucosamine-6-phosphate by Elson-Morgan method
Summary of the method: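 Enzyme source: cell-free extract of C. albicans GlcN-6-P synthase overproduced in E. coli. Incubated 37 °C for 30 min, stopped by 100 °C for 1 min. GlcN-6-P measured by modified Elson-Morgan. IC50 is the concentration giving 50% inhibition.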

[10] = Binding affinity to immobilized artificial membrane PC DD2 (unknown origin) by UV/Vis detector model
Summary of the method: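 HPLC on an IAM PC DD2 column (3 cm × 4.6 mm, 300 Å pores). Mobile phase 0.1 M phosphate buffer pH 7.2 at 1 mL/min, UV detection at 254 nm. Dead time t0 taken from citric acid retention. Capacity factor k'IAM = (tr − t0)/t0, reported as log k'IAM.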

SMILES	MIC [1] [µg/mL]	MIC [2] [µg/mL]	MIC [3] [µg/mL]	MIC [4] [µg/mL]	MIC [5] [µg/mL]	MIC [6] [µg/mL]	MIC [7] [µg/mL]	MIC [8] [µg/mL]	pIC50 [9]	log K [10]
COC(=O)/C=C/C(=O)NC[C@H](N)C(=O)O	> 2000	> 2000	> 2000	> 2000	> 2000	> 2000	> 2000	> 2000	5.39	-0.812
COC(=O)/C=C/C(=O)NC[C@H](N)C(N)=O.Cl	4	> 1020	> 1020	> 1020	> 1020	> 1020	> 1020	> 1020	4.09	-0.362
COC(=O)/C=C/C(=O)NC[C@H](N)C(=O)N(C)C.Cl	512	> 1020	> 1020	> 1020	> 1020	> 1020	> 1020	> 1020	2.54	0.118
CNC(=O)[C@@H](N)CNC(=O)/C=C/C(=O)OC.Cl	32	> 1020	> 1020	> 1020	> 1020	> 1020	> 1020	> 1020	3.90	-0.193
